# Measurements as given in ChEMBL document CHEMBL1123861, “Antitumor agents. 89. Psychorubrin, a new cytotoxic naphthoquinone from Psychotria rubra and its structure-activity relationships” (1987).
# Test system: KB
# Test: Evaluated for cytotoxicity in the KB cell culture assay
# Assay type: functional
# Conditions: Homo sapiens, read-out: ED50 (the source's name)
# How it was run: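 Cytotoxicity screen per NIH protocol. 10^4 tumor cells grown in MEM with 10% fetal calf serum; penicillin and streptomycin given on day 3. Drug tested at 0.1 to 20 µg/mL (N = 4). Viable cells counted by trypan blue exclusion and expressed as % of the 0.05% Tween 80-water control. ED50 estimated from a semi-log plot of concentration vs % viable cells.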
row,SMILES,EC50
1,CC(=O)OC1CCC2=C(O1)C(=O)c1ccccc1C2=O (stereo not drawn),10 µg/mL
2,CC(O)c1cc2c(o1)C(=O)c1ccccc1C2=O (stereo not drawn),2 µg/mL
3,Cc1cc2c(o1)C(=O)c1ccccc1C2=O,0.3 µg/mL
4,O=C1C2=C(OC(O)CC2)C(=O)c2ccccc21 (stereo not drawn),20 µg/mL
5,Cc1cc2c(o1)-c1ccccc1C(=O)C2=O,0.6 µg/mL
6,O=C1C2=C(OCC=C2)C(=O)c2ccccc21,0.4 µg/mL
7,C/C=C/C1=C(O)C(=O)c2ccccc2C1=O,14 µg/mL
8,CC(=O)c1cc2c(o1)C(=O)c1ccccc1C2=O [NAPABUCASIN],1 µg/mL
9,COC1CCC2=C(O1)C(=O)c1ccccc1C2=O (stereo not drawn),11 µg/mL
10,C/C=C/C1=C(OC(=O)c2ccccc2)C(=O)c2ccccc2C1=O,5.1 µg/mL
11,O=C1C2=C(OC(Cl)CC2)C(=O)c2ccccc21 (stereo not drawn),9.3 µg/mL
12,O=C1C2=C(CC(O)OC2)C(=O)c2ccccc21 (stereo not drawn),3 µg/mL
13,CC(C)=CCC1=C(O)C(=O)c2ccccc2C1=O [LAPACHOL],4.4 µg/mL
14,C/C=C/C1=C(OC(C)=O)C(=O)c2ccccc2C1=O,5.1 µg/mL
15,C=C/C=C1/C(=O)C(=O)c2ccccc2C1=O,0.4 µg/mL
16,O=C1C2=C(OCCC2)C(=O)c2ccccc21,8 µg/mL
17,CC(=O)OC1CC2=C(CO1)C(=O)c1ccccc1C2=O (stereo not drawn),5 µg/mL
18,C/C=C/C1=C(OC(=O)CC)C(=O)c2ccccc2C1=O,6.5 µg/mL
